ChEMBL document CHEMBL1799991, “Discovery of a novel class of 2-aminopyrimidines as CDK1 and CDK2 inhibitors” (Bioorg Med Chem Lett, 2011)

What was measured:
[1] = target: Cyclin-dependent kinase 2 (Homo sapiens, UniProt P24941); assay: Inhibition of CDK2 in presence of 100 uM ATP
[2] = target: Cyclin-dependent kinase 1 (Homo sapiens, UniProt P06493); assay: Inhibition of CDK1 in presence of 100 uM ATP
HCT-116 = assay: Cytotoxicity against human HCT116 cells after 48 hrs; assay type: functional; settings: HCT-116, 48 h
How it was run: (§1)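 Exponentially growing cells exposed to test compounds at various concentrations for 48 h, then cell numbers counted; GI50 taken as the concentration giving 50% growth inhibition. Values are means of three experiments.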

EJ = assay: Cytotoxicity against human EJ cells after 48 hrs; assay type: functional; how it was run: as §1
A549 = assay: Cytotoxicity against human A549 cells after 48 hrs; assay type: functional; settings: A549, 48 h; how it was run: as §1

Chain of Cyclin-dependent kinase 1 (P06493 whole entry): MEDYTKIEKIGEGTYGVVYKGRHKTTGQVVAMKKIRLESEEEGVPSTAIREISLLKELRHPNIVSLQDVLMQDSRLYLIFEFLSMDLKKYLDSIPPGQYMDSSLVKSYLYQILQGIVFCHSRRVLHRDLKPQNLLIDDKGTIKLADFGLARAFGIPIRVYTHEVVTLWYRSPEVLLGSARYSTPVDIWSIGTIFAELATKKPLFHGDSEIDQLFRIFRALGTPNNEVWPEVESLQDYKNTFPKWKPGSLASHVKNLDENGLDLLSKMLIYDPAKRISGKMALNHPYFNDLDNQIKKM

Nc1nccc(-c2cc(N3CCS(=O)(=O)CC3)ccc2O)n1
IC50 [1]: 3.98 µM
IC50 [2]: 7.5 µM

Nc1nccc(-c2cc(N3CCC(=O)CC3)ccc2O)n1
IC50 [1]: > 10 µM
IC50 [2]: > 10 µM

Nc1nccc(-c2cc(N3C[C@H](O)[C@@H](O)C3)ccc2O)n1
GI50 (HCT-116): 2.5 µM
IC50 [1]: 0.021 µM
IC50 [2]: 0.015 µM
GI50 (EJ): 4 µM
GI50 (A549): 5.5 µM

Nc1nccc(-c2cc(N3CCC(O)CC3)ccc2O)n1
IC50 [1]: 3.76 µM
IC50 [2]: 10 µM

Nc1nc(-c2cc(N3C[C@H](O)[C@@H](O)C3)ccc2O)cc(C2CCNCC2)n1
GI50 (HCT-116): > 10 µM
IC50 [1]: 0.2 µM
IC50 [2]: 0.34 µM

CCc1cc(-c2cc(N3C[C@H](O)[C@@H](O)C3)ccc2O)nc(N)n1
GI50 (HCT-116): 1 µM
IC50 [1]: 0.05 µM
IC50 [2]: 0.031 µM
GI50 (EJ): 1.5 µM
GI50 (A549): 3 µM

Nc1nc(-c2cc(N3C[C@H](O)[C@@H](O)C3)ccc2O)cc(C2CC2)n1
IC50 [1]: > 10 µM
IC50 [2]: > 10 µM

CN1CCN(c2cc(-c3cc(N4C[C@H](O)[C@@H](O)C4)ccc3O)nc(N)n2)CC1
GI50 (HCT-116): > 10 µM
IC50 [1]: 0.3 µM
IC50 [2]: 0.42 µM

Nc1nccc(-c2cc(N3CCC(O)C3)ccc2O)n1 (stereo not drawn)
IC50 [1]: 2.11 µM
IC50 [2]: 2.99 µM

Nc1nc(-c2cc(N3C[C@H](O)[C@@H](O)C3)ccc2O)cc(C2CCCCC2)n1
GI50 (HCT-116): 0.8 µM
IC50 [1]: 0.052 µM
IC50 [2]: 0.045 µM
GI50 (EJ): 1.2 µM
GI50 (A549): 1.2 µM

Cc1cc(-c2cc(N3C[C@H](O)[C@@H](O)C3)ccc2O)nc(N)n1
GI50 (HCT-116): 0.4 µM
IC50 [1]: 0.042 µM
IC50 [2]: 0.02 µM
GI50 (EJ): 0.9 µM
GI50 (A549): 2 µM

Nc1nc(-c2cc(N3C[C@H](O)[C@@H](O)C3)ccc2O)cc(N2CCOCC2)n1
GI50 (HCT-116): > 10 µM
IC50 [1]: 0.94 µM
IC50 [2]: 1 µM

Nc1nc(-c2cc(N3C[C@H](O)[C@@H](O)C3)ccc2O)cc(C2CCCCCC2)n1
GI50 (HCT-116): 0.3 µM
IC50 [1]: 0.09 µM
IC50 [2]: 0.031 µM
GI50 (EJ): 0.7 µM
GI50 (A549): 0.6 µM

CC(C)c1cc(-c2cc(N3C[C@H](O)[C@@H](O)C3)ccc2O)nc(N)n1
GI50 (HCT-116): 0.9 µM
IC50 [2]: 0.094 µM
GI50 (EJ): 1.5 µM
GI50 (A549): 1.8 µM

Nc1nc(-c2cc(N3C[C@H](O)[C@@H](O)C3)ccc2O)cc(C2CCCNC2)n1 (stereo partly drawn)
GI50 (HCT-116): > 10 µM
IC50 [1]: 0.36 µM
IC50 [2]: 0.22 µM
GI50 (EJ): > 10 µM
GI50 (A549): > 10 µM

Nc1nccc(-c2cc(N3CCCCC3)ccc2O)n1
IC50 [1]: > 10 µM
IC50 [2]: > 10 µM

CCCCCCc1cc(-c2cc(N3C[C@H](O)[C@@H](O)C3)ccc2O)nc(N)n1
GI50 (HCT-116): 0.5 µM
IC50 [1]: 0.45 µM
IC50 [2]: 0.26 µM
GI50 (EJ): 0.8 µM
GI50 (A549): 0.7 µM

Nc1nc(NC2CCCCC2)cc(-c2cc(N3C[C@H](O)[C@@H](O)C3)ccc2O)n1
GI50 (HCT-116): 0.9 µM
IC50 [1]: 0.06 µM
IC50 [2]: 0.02 µM
GI50 (EJ): 2 µM
GI50 (A549): 1.5 µM

Nc1nccc(-c2cc(N3CCOCC3)ccc2O)n1
IC50 [1]: 0.79 µM
IC50 [2]: 2.24 µM

Nc1nc(-c2cc(N3C[C@H](O)[C@@H](O)C3)ccc2O)cc(C2CCCC2)n1
GI50 (HCT-116): 0.4 µM
IC50 [1]: 0.042 µM
IC50 [2]: 0.023 µM
GI50 (EJ): 0.9 µM
GI50 (A549): 2 µM

Nc1nc(NCCN2CCOCC2)cc(-c2cc(N3C[C@H](O)[C@@H](O)C3)ccc2O)n1
GI50 (HCT-116): > 10 µM
IC50 [1]: 0.45 µM
IC50 [2]: 0.79 µM

Nc1nc(NC2CCCC2)cc(-c2cc(N3C[C@H](O)[C@@H](O)C3)ccc2O)n1
GI50 (HCT-116): 3 µM
IC50 [1]: 0.015 µM
IC50 [2]: 0.019 µM
GI50 (EJ): 4.5 µM
GI50 (A549): 7 µM

CN(C)c1cc(-c2cc(N3C[C@H](O)[C@@H](O)C3)ccc2O)nc(N)n1
GI50 (HCT-116): > 10 µM
IC50 [1]: 0.25 µM
IC50 [2]: 0.28 µM
